From PubChem
OX1R antag-1: antagonists of human orexin 1 receptor (OX1R) | O43613 | 1.8% of 330,000 active | OX1R-expressing cells, FRET antagonist read-out | AID 485270 | inhibition, % at 6.6 µM; in the data active = inhibition mostly above about 38%, no sharp cut-off; inactive = mostly below about 40%;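 also: 0% = agonist challenge alone and 100% = reference antagonist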
OX1R antag-2: blocks the human orexin 1 receptor | 0.43% of 330,000 active | inhibition, % at 5 µM | CHO/OX1R cells, Fluo-8 calcium fluorescence, orexin A | O43613;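 active = inhibition above its plate's threshold, mean inhibition of all tested compounds on the plate plus 3 SD, cut at about 37% in these data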;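 also: 0% = orexin A challenge wells and 100% = SB-334867-A antagonist wells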
GalR3 antag: antagonists of human GalR3. O60755. HEK293 GalR3-CNG cAMP membrane potential fluorescence; galR3 body fused to GalR1 C-terminus. 0.44% of 360,000 active. inhibition, % at 3 µM;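 active = inhibition above the screen-wide average plus 3 SD, cut at about 13% in these data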;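 also: forskolin and galanin both at EC90 stimulate the cells; cAMP rise reported by CNG channel membrane potential dye signal; 0% = forskolin plus galanin with DMSO and 100% = forskolin alone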
Target sequence (O60755 1-299 limits assumed): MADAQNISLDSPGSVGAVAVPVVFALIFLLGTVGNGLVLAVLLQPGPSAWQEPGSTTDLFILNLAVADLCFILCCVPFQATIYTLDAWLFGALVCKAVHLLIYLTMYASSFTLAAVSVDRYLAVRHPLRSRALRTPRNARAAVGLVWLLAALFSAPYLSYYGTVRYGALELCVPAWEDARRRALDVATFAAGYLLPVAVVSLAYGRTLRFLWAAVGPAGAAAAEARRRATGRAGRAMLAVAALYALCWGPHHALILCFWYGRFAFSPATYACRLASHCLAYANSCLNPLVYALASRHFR
TAAR1 ag: human TAAR1 agonism | AID 624467 | activation, % at 3 µM | 0.99% of 360,000 active | CHO RD-HGA16 TAAR1, Fluo-8 calcium fluorescence; vehicle wells 0%, saturating PEA agonist 100%;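 active = activation above the mean activation of all test compounds in the run plus 3 SD, cut at about 38% in these data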
Target sequence (Q96RJ0 whole entry, looked up): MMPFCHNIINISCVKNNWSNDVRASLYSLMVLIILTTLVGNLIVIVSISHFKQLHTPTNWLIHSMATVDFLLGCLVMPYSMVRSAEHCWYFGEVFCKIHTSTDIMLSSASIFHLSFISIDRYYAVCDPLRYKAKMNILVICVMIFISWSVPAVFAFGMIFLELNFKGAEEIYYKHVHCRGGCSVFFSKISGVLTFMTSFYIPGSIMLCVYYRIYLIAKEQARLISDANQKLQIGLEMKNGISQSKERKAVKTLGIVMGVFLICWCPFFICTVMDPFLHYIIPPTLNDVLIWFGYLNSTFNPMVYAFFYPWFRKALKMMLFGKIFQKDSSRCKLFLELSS
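Signal – calcium-sensitive Fluo-8 signal, excitation 470-495, emission 515-575 nm · System – RD-HGA16 (CHO) cells co-expressing Gα16 and hTAAR1 · Incubation – 17-24 h seeding, 75 min 37 °C dye, 30 min RT · Compound dosing – 3 µM single concentration · Repeats – no replicates (n 1)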
CHO parental Ca: counter-screen: ATP calcium response change in parental CHO cells. inhibition, % at 5.6 µM. 0.63% of 330,000 active. parental CHO-K1, ATP-induced calcium, Fluo-8 fluorescence;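 active = inhibition above that plate's mean sample inhibition plus 3 SD, cut at about 26% in these data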;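 also: 0% = ATP-challenged DMSO wells and 100% = DMSO wells without ATP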
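material = parental CHO cells | also added = ATP as calcium-mobilizing challenge | dosing = single point at 5.6 µM | detection = intracellular calcium via Fluo-8 no-wash fluorescent dye | read-out = % inhibition | benchmarks = low control ATP plus DMSO, high control DMSO only | repeats = one well per compound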
TAAR1 antagonist: human TAAR1 antagonism; CHO RD-HGA16 TAAR1, Fluo-8 calcium fluorescence, antagonist; inhibition, % at 3 µM; 1.5% of 360,000 active;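 active = inhibition above a per-plate cutoff, the mean inhibition of test compounds on that plate plus 3 SD, cut at about 49% in these data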;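 also: 0% = DMSO plus EC80 beta-PEA response and 100% = DMSO alone without agonist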
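Material: RD-HGA16 CHO cells with stable hTAAR1 and Gα16; Dosing: single nominal final test compound concentration of 3 µM; Schedule: seeding 17-24 h prior, 75-min 37 °C, 30-min RT dye loading; Detection: kinetic Fluo-8 calcium fluorescence measurement; Measure: % inhibition from peak post-agonist over basal fluorescence ratio; Benchmarks: vehicle and agonist controls.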
OX1R HTRF confirm: OX1R (human) antagonism, HTRF confirmed; shares compounds with OX1R antag-1; OX1R-expressing cells, HTRF antagonist assay; inhibition, % at 6.6 µM; 49% of 1,800 active; AID 492964; in the data active = inhibition above about 55%;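 also: CHO cells expressing OX1R stimulated with orexin A at about EC80; 0% = agonist challenge alone and 100% = reference antagonist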
CHO-K1 HTRF cnt: counter-screen for OX1R antagonists: effect in parental CHO-K1 cells. inhibition, % at 6.6 µM. shares compounds with OX1R antag-1. HTRF counterscreen. 48% of 1,800 active. AID 493232; in the data active = inhibition above about 17%;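 also: 0% = agonist challenge with vehicle and 100% = vehicle alone without agonist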
* = called active by the depositor; . = no result given. A selection: hits, their analogues and other compounds. The true share with any hit is near 4.3%.

SMILES	OX1R antag-1	OX1R antag-2	GalR3 antag	TAAR1 ag	CHO parental Ca	TAAR1 antagonist	OX1R HTRF confirm	CHO-K1 HTRF cnt
CCC(c1nnnn1-c1ccc2c(c1)OCCO2)N1CCN(c2ccccc2OC)CC1 (stereo not drawn)	.	.	-7	6	.	14	.	.
CCn1c(C)nc2cc(-c3nc4n(n3)Cc3ccccc3-4)ccc21	88*	-12	.	.	8	.	81*	9
Cc1ccc(NC(=C(C#N)C#N)c2ccccc2)cc1	.	.	-3	-1	.	0	.	.
CC(C)N1CCC(C)(C(=O)Nc2cccc3c2CCCC3)C1 (stereo not drawn)	.	.	2	3	.	1	.	.
COCCn1c(=N)c(C(=O)NCc2ccco2)cc2c(=O)n3ccccc3nc21	167*	-35	-2	6	-16	5	54	72*
Cc1ccccc1-n1nc(C(=O)O)c(C)c(C#N)c1=O	101*	-13	2	15	2	0	50	36*
Cc1ccc(NC(=O)COc2ccccc2)cc1S(=O)(=O)N1CCCCCC1	98*	-28	-3	4	-9	37	20	5
O=C(c1ccccc1Br)N1CCc2c([nH]c3ccccc23)C1	5	-16	-4	6	-2	10	.	.
CC1(C)N([O-])C2=C(c3ccccc3C2=O)[N+](=O)C1(C)C	169*	1	-4	3	1	7	56*	66*
CC(C)(C)C(=O)c1sc2nc(-c3cccs3)cc(C(F)(F)F)c2c1N	7	-4	-3	11	-4	27	.	.
O=C(O)c1ccc([N+](=O)[O-])c2c1C(=O)c1ccccc1C2=O	101*	13	-2	2	1	-39	69*	104*
COc1ccc(NC(=S)N=Nc2c(O)[nH]c3ccccc23)cc1	34	3	-1	-3	-12	11	.	.
Cc1ccc(C)c(NC(=O)C(OC(=O)c2cc[n+]([O-])cc2)c2ccccc2)c1 (stereo not drawn)	.	.	-2	1	.	-7	.	.
COc1ccccc1C(=O)NCCNc1nc2cc(C)cc(C)c2cc1C#N	41	-11	-6	0	-31	1	.	.
CSc1cccc(NC(N)=O)c1	1	-9	-5	8	7	-12	.	.
Cc1cc(C)nc(NC(=O)c2ccc([N+](=O)[O-])o2)n1	78*	7	-3	2	-6	7	36	80*
O=C(CSc1n[nH]c(=O)[nH]c1=O)c1ccc([N+](=O)[O-])cc1	134*	-14	-6	2	-6	-25	56*	80*
CCN1C(=O)/C(=C/N(C(C)=O)c2ccccc2)N(c2ccccc2)C1=S	82*	-12	2	0	-18	-10	28	16
CC(=O)Nc1ccc(NC(=O)C(C)OC(=O)C(C)SCC(=O)Nc2ccc(C)cc2)cc1 (stereo not drawn)	82*	-1	-2	1	11	23	75*	3
O=C(Nc1ncccn1)c1cc([N+](=O)[O-])cc([N+](=O)[O-])c1	107*	-2	3	-1	4	2	58*	72*
CCOc1ccc(N(CC(=O)N/N=C(\C)c2cccc(NC(C)=O)c2)S(=O)(=O)c2ccccc2)cc1	-8	-29	-12	3	-24	6	.	.
COc1ccc(-n2nc(C(=O)N3CCCCC3)c(C)c(C#N)c2=O)cc1	113*	-12	-5	-1	-9	11	77*	50*
O=C(CCNS(=O)(=O)c1cccc2nsnc12)N1CCN(c2ccccn2)CC1	127*	-20	.	.	-18	.	48	23*
Cc1ccc(N2CN=c3s/c(=C\c4cccnc4)c(=O)n3C2)cc1	99*	-23	-1	10	2	1	36	49*
NS(=O)(=O)c1ccc(O)c(NC(=O)c2ccc([N+](=O)[O-])o2)c1	125*	-12	-3	0	-8	-14	48	61*
SMILES	OX1R antag-1	OX1R antag-2	GalR3 antag	TAAR1 ag	CHO parental Ca	TAAR1 antagonist	OX1R HTRF confirm	CHO-K1 HTRF cnt
Oc1ccc(NC(=S)N=Nc2c(O)[nH]c3ccccc23)cc1	92*	-4	4	6	-7	24	80*	7
COc1ccc(OC)c(S(=O)(=O)NCC(c2ccco2)N2CCc3ccccc3C2)c1 (stereo not drawn)	29	-18	-1	15	-9	-2	.	.
CCOC(=O)C1=CN(Cc2cccc(-c3ccc4c(c3)OCO4)c2)S(=O)(=O)N(C)C1C (stereo not drawn)	12	4	-5	2	1	35	.	.
COc1ccc(C(=O)Nc2cc(OC)cc3cccnc23)cc1	99*	26	-8	1	-18	-1	86*	22*
CN(C(=O)COn1nnc2ccc(Cl)cc21)C1CCS(=O)(=O)C1 (stereo not drawn)	-3	3	0	5	1	3	.	.
COC1=CC(=O)OC(c2cccc(C(F)(F)F)c2)C1 (stereo not drawn)	.	.	-5	-1	.	2	.	.
CC(=O)Nc1ccc(NC(=O)C(C)OC(=O)CCCOc2ccc(Cl)c(C)c2)cc1 (stereo not drawn)	85*	20	-2	8	-6	21	78*	6
C[C@H](CO)N1C[C@H](C)[C@@H](CN(C)S(=O)(=O)c2cn(C)cn2)OCc2cn(nn2)CCCC1=O	.	.	-5	2	.	5	.	.
Cc1noc(C)c1S(=O)(=O)Nc1ccc(O)c2c(=O)cc(-c3ccccc3Cl)oc12	85*	25	-2	5	-7	-5	93*	1
COCC(=O)N1CCN(c2ccc([N+](=O)[O-])cc2)CC1	160*	-6	-2	1	-7	-4	39	41*
COc1ccc(CC(N)c2csc(NC(=O)c3ccc(OC)cc3)n2)cc1 (stereo not drawn)	.	.	-7	26	.	44	.	.
O=C(Nc1ccc(Cn2cccn2)cc1)c1ccc(COc2ccc(Br)cc2)cc1	13	-22	-4	8	-14	-1	.	.
O=C1CC(N2CCN(c3ccc(O)cc3)CC2)C(=O)N1Cc1cccs1 (stereo not drawn)	14	-17	4	3	-18	5	.	.
Cc1ccc(C)c(NC(=O)C2CCN(S(=O)(=O)c3ccc4c(c3)NC(=O)CO4)CC2)c1	10	-16	-4	0	-7	14	.	.
O=C(/C=C/c1ccc([N+](=O)[O-])cc1)NCc1cccnc1	104*	-3	-4	5	3	0	35	36*
Cc1ccc2nc3c(cc(C(=O)NCCc4ccccc4)c(=N)n3CCN3CCOCC3)c(=O)n2c1	97*	-9	.	.	-20	.	64*	69*
